Reference: ChEMBL document CHEMBL1143520, “Bicyclic amidine inhibitors of nitric oxide synthase: discovery of perhydro-iminopyrindine and perhydro-iminoquinoline as potent, orally active inhibitors of inducible nitric oxide synthase” (Bioorg Med Chem Lett, 2005)

Legend:
Nitric oxide synthase 3 = target: T1, Nitric oxide synthase 3 (Homo sapiens, UniProt P29474); test: Inhibitory activity against human Endothelial nitric oxide synthase (eNOS)
T1 sequence (P29474 whole entry): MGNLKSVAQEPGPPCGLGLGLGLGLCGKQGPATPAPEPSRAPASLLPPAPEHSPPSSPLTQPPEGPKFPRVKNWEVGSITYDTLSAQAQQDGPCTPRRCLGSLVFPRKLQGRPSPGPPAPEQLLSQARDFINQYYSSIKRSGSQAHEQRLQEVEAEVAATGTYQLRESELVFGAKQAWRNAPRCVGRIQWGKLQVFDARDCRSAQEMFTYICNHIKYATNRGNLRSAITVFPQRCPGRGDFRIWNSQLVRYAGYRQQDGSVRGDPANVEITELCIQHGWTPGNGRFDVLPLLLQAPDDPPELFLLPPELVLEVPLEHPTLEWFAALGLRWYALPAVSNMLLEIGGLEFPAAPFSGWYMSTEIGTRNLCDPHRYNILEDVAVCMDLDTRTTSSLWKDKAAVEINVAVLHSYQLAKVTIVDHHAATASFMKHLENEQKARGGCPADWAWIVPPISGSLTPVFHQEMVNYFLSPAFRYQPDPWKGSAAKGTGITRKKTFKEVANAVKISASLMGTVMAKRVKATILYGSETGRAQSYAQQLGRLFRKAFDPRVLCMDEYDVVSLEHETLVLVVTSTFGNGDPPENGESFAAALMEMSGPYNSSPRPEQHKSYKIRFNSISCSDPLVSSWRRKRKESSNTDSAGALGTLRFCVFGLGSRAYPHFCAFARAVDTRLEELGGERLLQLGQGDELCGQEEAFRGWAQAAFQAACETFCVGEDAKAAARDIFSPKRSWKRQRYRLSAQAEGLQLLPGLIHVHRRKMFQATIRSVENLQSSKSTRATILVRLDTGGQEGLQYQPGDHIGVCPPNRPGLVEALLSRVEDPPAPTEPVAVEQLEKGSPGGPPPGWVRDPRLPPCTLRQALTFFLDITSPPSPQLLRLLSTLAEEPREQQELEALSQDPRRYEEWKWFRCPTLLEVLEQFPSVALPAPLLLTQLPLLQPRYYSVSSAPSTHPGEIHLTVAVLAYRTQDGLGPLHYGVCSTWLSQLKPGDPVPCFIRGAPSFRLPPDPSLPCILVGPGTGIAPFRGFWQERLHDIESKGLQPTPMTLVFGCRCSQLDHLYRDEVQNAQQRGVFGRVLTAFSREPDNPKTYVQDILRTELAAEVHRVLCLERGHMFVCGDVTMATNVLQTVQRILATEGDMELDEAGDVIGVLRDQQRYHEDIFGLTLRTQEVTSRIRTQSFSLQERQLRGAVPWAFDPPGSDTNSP

Rattus norvegicus [1] = test: Percentage inhibition of plasma nitrite/nitrate after peroral administration of 10 mg/kg of compound to rats 16 hr prior to LPS treating; type: functional; conditions: route oral
In short: (§1)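 Rats given 10 mg/kg po at set times before LPS challenge. Plasma nitrate/nitrite measured 5 h after LPS: nitrate reduced to nitrite by nitrate reductase, then fluorometric nitrite read-out. Reported as % inhibition of plasma NOx.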

Rattus norvegicus [2] = test: Percentage inhibition of plasma nitrite/nitrate after peroral administration of 10 mg/kg of compound to rats 2 hr prior to LPS treating; type: functional; conditions: route oral; in short: as §1
Nitric oxide synthase 1 = Nitric oxide synthase 1 (Homo sapiens, UniProt P29475); test: Inhibitory activity against human Neuronal nitric oxide synthase (nNOS)
Nitric oxide synthase 1, sequence (P29475 whole entry): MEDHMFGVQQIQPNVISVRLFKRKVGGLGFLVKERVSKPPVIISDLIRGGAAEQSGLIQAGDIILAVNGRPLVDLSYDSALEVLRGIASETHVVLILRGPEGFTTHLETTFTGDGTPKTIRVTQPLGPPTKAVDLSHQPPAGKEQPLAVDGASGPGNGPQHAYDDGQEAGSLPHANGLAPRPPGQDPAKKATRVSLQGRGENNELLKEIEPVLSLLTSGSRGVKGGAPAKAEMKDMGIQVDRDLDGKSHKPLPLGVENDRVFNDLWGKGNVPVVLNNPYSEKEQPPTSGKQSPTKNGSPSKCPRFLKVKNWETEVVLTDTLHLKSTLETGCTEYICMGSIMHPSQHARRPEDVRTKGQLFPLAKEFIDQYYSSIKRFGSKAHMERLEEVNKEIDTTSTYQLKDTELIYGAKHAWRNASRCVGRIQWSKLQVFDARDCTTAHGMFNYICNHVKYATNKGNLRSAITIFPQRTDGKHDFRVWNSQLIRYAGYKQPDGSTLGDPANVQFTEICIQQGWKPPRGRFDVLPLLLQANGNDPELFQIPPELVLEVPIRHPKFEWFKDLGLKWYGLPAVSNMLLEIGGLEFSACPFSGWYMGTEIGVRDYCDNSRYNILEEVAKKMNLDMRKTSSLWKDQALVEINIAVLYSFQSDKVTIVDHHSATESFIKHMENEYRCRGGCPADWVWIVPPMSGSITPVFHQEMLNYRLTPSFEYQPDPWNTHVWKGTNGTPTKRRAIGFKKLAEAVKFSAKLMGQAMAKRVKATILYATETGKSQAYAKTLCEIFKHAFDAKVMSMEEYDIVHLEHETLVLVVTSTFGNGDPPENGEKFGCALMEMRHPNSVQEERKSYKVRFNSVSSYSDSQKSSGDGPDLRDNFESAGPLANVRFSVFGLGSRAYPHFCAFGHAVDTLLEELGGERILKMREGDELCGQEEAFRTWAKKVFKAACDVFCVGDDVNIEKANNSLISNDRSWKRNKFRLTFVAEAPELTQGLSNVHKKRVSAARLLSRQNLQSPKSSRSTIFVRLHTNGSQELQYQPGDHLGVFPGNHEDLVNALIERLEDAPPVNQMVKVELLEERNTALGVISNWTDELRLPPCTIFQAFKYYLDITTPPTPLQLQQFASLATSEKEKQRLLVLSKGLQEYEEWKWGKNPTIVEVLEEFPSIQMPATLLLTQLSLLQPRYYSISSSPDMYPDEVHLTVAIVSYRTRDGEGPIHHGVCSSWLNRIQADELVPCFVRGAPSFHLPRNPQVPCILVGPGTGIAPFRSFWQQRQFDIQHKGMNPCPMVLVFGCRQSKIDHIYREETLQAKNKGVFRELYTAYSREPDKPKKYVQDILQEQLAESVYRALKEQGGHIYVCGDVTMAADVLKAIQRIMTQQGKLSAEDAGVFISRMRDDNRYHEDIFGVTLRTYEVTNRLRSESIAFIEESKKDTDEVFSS

Rattus norvegicus [3] = test: Effective dose causing 50% reduction in plasma nitrite relative to control animals after intravenous administration in LPS treated rats; type: functional
In short: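 Rat endotoxin model: LPS challenge, then iv dosing 2 h after LPS. Plasma collected 5 h after LPS. Nitrate converted to nitrite with nitrate reductase, then total nitrite/nitrate measured fluorometrically.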

Rattus norvegicus [4] = test: Percentage inhibition of plasma nitrite/nitrate after peroral administration of 10 mg/kg of compound to rats 1 hr prior to LPS treating; type: functional; conditions: route oral; in short: as §1
Rattus norvegicus [5] = test: Percentage inhibition of plasma nitrite/nitrate after peroral administration of 10 mg/kg of compound to rats 4 hr prior to LPS treating; type: functional; conditions: route oral; in short: as §1
[6] = target: Nitric oxide synthase (inducible and endothelial) (Homo sapiens) (UniProt P35228+P29474); test: Selectivity measured as the ratio of eNOS IC50/iNOS IC50; type: protein assay
[7] = target: Nitric oxide synthase, inducible (Homo sapiens, UniProt P35228); test: Inhibitory activity against human Inducible nitric oxide synthase (iNOS)
Nitric oxide synthase, inducible, sequence (P35228 whole entry): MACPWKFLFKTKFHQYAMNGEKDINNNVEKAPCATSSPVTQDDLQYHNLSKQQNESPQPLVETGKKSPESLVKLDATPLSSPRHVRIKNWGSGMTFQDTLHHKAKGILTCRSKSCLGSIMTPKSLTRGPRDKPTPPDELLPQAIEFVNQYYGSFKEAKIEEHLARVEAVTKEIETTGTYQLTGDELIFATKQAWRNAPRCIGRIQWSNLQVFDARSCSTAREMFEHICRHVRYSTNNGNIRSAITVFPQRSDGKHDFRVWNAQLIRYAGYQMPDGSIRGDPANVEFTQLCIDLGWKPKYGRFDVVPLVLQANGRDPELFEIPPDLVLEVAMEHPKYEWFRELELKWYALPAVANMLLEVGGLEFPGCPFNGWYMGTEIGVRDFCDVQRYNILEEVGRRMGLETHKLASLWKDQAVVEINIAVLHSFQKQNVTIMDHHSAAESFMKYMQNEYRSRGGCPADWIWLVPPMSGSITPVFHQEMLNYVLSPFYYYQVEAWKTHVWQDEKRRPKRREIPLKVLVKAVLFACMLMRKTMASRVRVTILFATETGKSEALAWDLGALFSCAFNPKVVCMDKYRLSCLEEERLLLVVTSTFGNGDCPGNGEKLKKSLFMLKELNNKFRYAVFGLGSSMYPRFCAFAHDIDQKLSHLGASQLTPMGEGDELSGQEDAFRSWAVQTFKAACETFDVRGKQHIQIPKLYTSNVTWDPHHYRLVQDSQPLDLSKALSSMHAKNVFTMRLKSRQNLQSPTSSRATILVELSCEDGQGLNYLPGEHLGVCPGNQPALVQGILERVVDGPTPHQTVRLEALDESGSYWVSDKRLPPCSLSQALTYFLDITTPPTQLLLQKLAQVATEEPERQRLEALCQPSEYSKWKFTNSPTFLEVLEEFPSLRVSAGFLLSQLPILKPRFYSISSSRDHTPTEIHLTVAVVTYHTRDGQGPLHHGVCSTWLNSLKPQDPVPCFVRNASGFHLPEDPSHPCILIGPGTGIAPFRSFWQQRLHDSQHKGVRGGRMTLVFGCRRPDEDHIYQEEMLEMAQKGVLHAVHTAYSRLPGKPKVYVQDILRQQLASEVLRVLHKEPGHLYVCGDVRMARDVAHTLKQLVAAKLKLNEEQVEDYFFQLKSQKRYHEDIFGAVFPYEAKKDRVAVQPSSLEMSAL

C[C@@H]1CC(N)=N[C@@H]2CCCC[C@H]12
IC50 (Nitric oxide synthase 3): 830 nM | inhibition in vivo at 10 mg/kg (Rattus norvegicus [1]): 42% | inhibition in vivo at 10 mg/kg (Rattus norvegicus [2]): 69% | IC50 (Nitric oxide synthase 1): 53 nM | ED50 (Rattus norvegicus [3]): 0.19 mg/kg | inhibition in vivo at 10 mg/kg (Rattus norvegicus [4]): 57% | inhibition in vivo at 10 mg/kg (Rattus norvegicus [5]): 74% | Selectivity [6]: 37 | IC50 [7]: 22 nM

C[C@H]1CC(N)=N[C@H]2CCC[C@H]21
IC50 (Nitric oxide synthase 3): 870 nM | IC50 (Nitric oxide synthase 1): 36 nM | Selectivity [6]: 6.5 | IC50 [7]: 133 nM

C[C@H]1CC(N)=N[C@H]2CCCC[C@H]21
IC50 (Nitric oxide synthase 3): > 5000 nM | IC50 (Nitric oxide synthase 1): 610 nM | IC50 [7]: > 5000 nM

NC1=N[C@H]2CCCC[C@H]2CC1
IC50 (Nitric oxide synthase 3): 12500 nM | IC50 (Nitric oxide synthase 1): 246 nM | Selectivity [6]: 67 | IC50 [7]: 186 nM

NC1=Nc2ccccc2CC1
IC50 (Nitric oxide synthase 3): 85000 nM | IC50 (Nitric oxide synthase 1): 4900 nM | Selectivity [6]: 6.1 | IC50 [7]: 14000 nM

C[C@@H]1CC(N)=N[C@H]2CCCC[C@@H]12
IC50 (Nitric oxide synthase 3): 2000 nM | IC50 (Nitric oxide synthase 1): 190 nM | Selectivity [6]: 52 | IC50 [7]: 38 nM

NC1=N[C@H]2CCCC[C@@H]2CC1
IC50 (Nitric oxide synthase 3): 5500 nM | IC50 (Nitric oxide synthase 1): 530 nM | IC50 [7]: 528 nM

C[C@@H]1CC(N)=N[C@@H]2CCC[C@H]12 (stereo in doubt; 10a) [listing 1 of 2 here]
Selectivity [6]: 40

CC1CCN=C(N)C1 (configuration not stated)
ED50 (Rattus norvegicus [3]): 0.5 mg/kg | IC50 [7]: 37 nM

C[C@@H]1CC(N)=N[C@@H]2CCCCC[C@H]12
IC50 (Nitric oxide synthase 3): 4500 nM | IC50 (Nitric oxide synthase 1): 1300 nM | Selectivity [6]: 5.2 | IC50 [7]: 860 nM

C[C@@H]1CC(N)=N[C@@H]2CCC[C@H]12 (stereo in doubt; 10) [listing 1 of 2 here]
Selectivity [6]: 31

N=C1CCCCN1
IC50 (Nitric oxide synthase 3): 630 nM | IC50 [7]: 300 nM

C[C@@H]1CC(N)=N[C@@H]2CCC[C@H]12 (stereo in doubt; 10a) [listing 2 of 2 here]
IC50 (Nitric oxide synthase 3): 360 nM | inhibition in vivo at 10 mg/kg (Rattus norvegicus [1]): 39% | inhibition in vivo at 10 mg/kg (Rattus norvegicus [2]): 80% | IC50 (Nitric oxide synthase 1): 21 nM | ED50 (Rattus norvegicus [3]): 0.25 mg/kg | inhibition in vivo at 10 mg/kg (Rattus norvegicus [4]): 95% | inhibition in vivo at 10 mg/kg (Rattus norvegicus [5]): 52% | IC50 [7]: 9 nM

C[C@@H]1CC(N)=N[C@@H]2CCC[C@H]12 (stereo in doubt; 10) [listing 2 of 2 here]
IC50 (Nitric oxide synthase 3): 470 nM | IC50 (Nitric oxide synthase 1): 31 nM | IC50 [7]: 15 nM
